Source: PubChem BioAssay
V1R ag counter: counter-screen for oxytocin receptor agonists: human V1a receptor agonists; P37288; CHO-V1R cells, Fluo-8 calcium fluorescence, agonist mode; 0% DMSO, 100% 3 nM vasopressin; activation, % at 3 µM; 320,000 tested, 0.25% active; AID 2797;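 active means activation above the mean activation of all tested compounds plus 3 SD, per screening run, cut at about 20% in these data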;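 further: signal is peak over basal fluorescence ratio across a 100 second FLIPR read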
zfTRPN1 agonist: zebrafish TRPN1 (NompC) channel agonism; HEK293 zebrafish TRPN1-YFP, Fluo-8 calcium fluorescence; 100% = response to 87 µM carbachol; 220,000 tested, 0.18% active; activation, % at 3 µM;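 active means activation above its plate's cutoff, the mean activation of test wells on that plate plus 3 SD, cut at about 19% in these data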
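Assay system: Zebrafish TRPN1-YFP in HEK293 cells | Incubation: Dye loading 1 h at 37 °C, then 30 min room temperature | Measured by: Kinetic Fluo-8 fluorescence, ex 470-495, em 515-575 nm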
OXTR ag: agonists of human oxytocin receptor; 320,000 tested, 0.32% active; CHO-OTR cells, Fluo-8 calcium fluorescence; normalized: DMSO 0%, oxytocin 100%; P30559; AID 2435; activation, % at 3 µM;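 active means activation above the mean of all tested compounds plus 3 SD, cutoff set per screening run, cut at about 20% in these data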;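 further: peak over basal fluorescence ratio from a 100 s FLIPR kinetic read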
OXTR potentiate: human OXTR potentiation. CHO-OTR cells, Fluo-8 calcium fluorescence, potentiator mode; 0% = oxytocin EC15, 100% = EC100. AID 2445. activation, % at 3 µM. P30559. 320,000 tested, 0.061% active;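 active means activation above that plate's cutoff, the mean activation of tested compounds plus 3 SD, cut at about 6.6% in these data, passing the limit was not always enough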
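test system = CHO-OTR cells, human receptor | compound = single-point 3.0 µM | schedule = 6 min compound pre-incubation at room temperature, 100 s kinetic read | signal = Fluo-8 no-wash calcium dye fluorescence, excitation 470-495 nm, emission 515-575 nm | repeats = single well per compound, singlicate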
TRPML3 ag: human mucolipin-3 channel agonism. HEK293 TRPML3-YFP, Fluo-8 calcium fluorescence; 100% = the carbachol control signal. activation, % at 3 µM. 220,000 tested, 0.29% active. AID 1448;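 active means activation above its plate's cutoff, the mean activation of the plate's test wells plus 3 SD, cut at about 12% in these data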
Target sequence (Q8TDD5 whole entry, looked up): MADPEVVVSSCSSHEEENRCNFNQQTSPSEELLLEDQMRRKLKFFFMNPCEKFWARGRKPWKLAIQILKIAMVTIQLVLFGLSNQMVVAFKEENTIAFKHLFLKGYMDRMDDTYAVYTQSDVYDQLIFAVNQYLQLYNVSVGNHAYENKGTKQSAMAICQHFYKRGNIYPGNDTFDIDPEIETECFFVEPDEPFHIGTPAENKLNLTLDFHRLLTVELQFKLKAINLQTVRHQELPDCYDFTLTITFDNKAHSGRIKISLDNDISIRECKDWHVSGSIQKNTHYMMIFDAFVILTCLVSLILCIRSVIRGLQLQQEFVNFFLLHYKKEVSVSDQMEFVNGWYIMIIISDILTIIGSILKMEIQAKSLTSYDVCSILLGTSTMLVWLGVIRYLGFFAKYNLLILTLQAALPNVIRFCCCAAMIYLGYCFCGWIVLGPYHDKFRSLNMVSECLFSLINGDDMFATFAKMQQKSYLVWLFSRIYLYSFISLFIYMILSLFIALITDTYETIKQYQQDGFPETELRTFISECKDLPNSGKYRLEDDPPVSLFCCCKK
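Test system: HEK293 cells stably carrying human TRPML3-YFP; Doses: single dose, 3 µM final nominal compound, 0.3% DMSO final; Schedule: dye loading 1 h 37 °C then 30 min ambient, 125 s read; Technique: Fluo-8 calcium fluorescence; Benchmarks: high control carbachol 87 µM, low control DMSO.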
OXTR pot confirm: confirmation of human oxytocin receptor potentiators | shares compounds with OXTR potentiate | CHO-OTR cells, Fluo-8 calcium fluorescence, potentiation; scaled from low-dose to maximal oxytocin | activation, % at 3 µM | 180 tested, under 10 active | AID 434985;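 active means mean percent activation over triplicates above a cutoff set from solvent-only control plates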;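 further: compounds tested in the presence of an EC15 dose of oxytocin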
V1aR agonist cf: human V1a receptor agonism, confirmation. AID 434964. activation, % at 3 µM. shares compounds with V1R ag counter. 180 tested, 20% active. CHO-V1R cells, Fluo-8 calcium fluorescence, agonist;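 active means average activation exceeds primary screen hit cutoff, cut at about 21% in these data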;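 further: peak over basal fluorescence ratio during a 100 s FLIPR read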
OXTR ag counter: activates oxytocin receptor in V1a agonist counter-screen. shares compounds with V1R ag counter. CHO-OTR cells, Fluo-8 calcium fluorescence. activation, % at 3 µM. 180 tested, 10% active. AID 434969;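 active means mean activation over three repeats above the cutoff from the earlier oxytocin receptor agonist screen, cut at about 20% in these data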;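 further: peak over minimum fluorescence ratio within a 100 second FLIPR read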
Numbers stand for hits; – = inactive; · = not tested or not shown. Shown are actives, neighbours in structure and some others; about 0.55% of the full set was active somewhere.

SMILES | V1R ag counter | zfTRPN1 agonist | OXTR ag | OXTR potentiate | TRPML3 ag | OXTR pot confirm | others
N#C/C(=C\c1ccc(N2CCOCC2)c([N+](=O)[O-])c1)c1nc2ccccc2[nH]1 | – | – | – | – | – | ·
CCc1ccc(OCCNc2cc(N3CCNC(C)C3)ccc2[N+](=O)[O-])cc1 (centres undefined) | – | · | – | – | · | ·
Cc1ccc(C(=O)NCCOc2ccc(Cl)cc2)cc1 | – | · | – | – | · | ·
CCS(=O)(=O)N1CCN(c2nc(-c3ccccc3)cs2)CC1 | – | – | – | – | – | ·
COC(=O)C1=C(C)N(Cc2ccccc2)C(=NCCc2c[nH]c3ccccc23)N[C@H]1c1cccc(C(F)(F)F)c1 | 20 | · | – | – | · | · | V1aR agonist cf=–;OXTR ag counter=–
CCNC(=S)NNC(=O)C1CCCCC1 | – | – | – | – | – | ·
CCOC(=O)c1c(C)[nH]c(C(=O)CN2C(=O)NC3(CCCC3)C2=O)c1C | – | – | – | 6.3 | – | –
O=C(OC(C(=O)NCc1ccccc1)c1ccccc1)c1ccco1 (centres undefined) | – | · | – | 14 | · | –
Cc1cccn2cc(CNC(=O)c3ccc(Br)o3)nc12 | – | – | – | 12 | – | –
COc1ccc(C(=O)/C=C2\Sc3ccccc3N2C)cc1 | – | – | – | – | – | ·
COc1ccc2nc(NC(=O)CSc3nnc(C)s3)sc2c1 | – | – | – | 10 | – | –
COc1ccc(NC(=O)CSc2nc3nc(-c4cccs4)cc(C(F)(F)F)c3c(=O)[nH]2)c(OC)c1 | – | – | – | – | – | ·
CC(=O)c1ccc(OCC(=O)Nc2cccc(S(=O)(=O)N3CCCC3)c2)cc1 | – | · | – | – | · | ·
C/C(=N/NC(=O)c1ccncc1)c1cc2ccc(O)cc2oc1=O | 30 | – | – | – | – | · | V1aR agonist cf=584;OXTR ag counter=700
CCCCCc1ccc(OCCCC[n+]2ccc(C)cc2)c(CCCCC)c1 | 22 | – | – | – | – | · | V1aR agonist cf=–;OXTR ag counter=–
O=C(Nc1ccnn1C1CCN(Cc2ccc(O)c(Cl)c2)CC1)C1CCCC1 | – | · | – | – | · | ·
CC(=O)NC1=NN(C(C)=O)C(C)(CCS(=O)(=O)c2ccc(Br)cc2)S1 (centres undefined) | – | – | – | 13 | – | –
CCOc1ccc(-n2cnc3scc(-c4ccc(OC)c(OC)c4)c3c2=O)cc1 | – | – | – | 11 | – | –
Cc1cc(NCc2ccccc2)c2ccccc2n1 | – | · | – | – | · | ·
Cc1noc(C(F)(F)F)c1C(=O)NNC(=O)c1cccc(C(F)(F)F)c1 | 20 | – | – | – | – | · | V1aR agonist cf=–;OXTR ag counter=–
O=C(NCc1ccccn1)c1ccc(Cl)c(S(=O)(=O)Nc2ccccc2C(=O)NCc2ccccn2)c1 | – | – | – | 14 | – | –
COc1ccc(CC(=O)Nc2ccc(NC(=O)c3ccccc3F)cc2)cc1 | 32 | – | – | – | – | · | V1aR agonist cf=–;OXTR ag counter=–
COc1ccc(C(=O)N/N=C/c2sc3ccccc3c2O)cc1 | – | – | – | – | – | ·
CCN(CC)S(=O)(=O)c1ccc(C(=O)Nc2nnc(-c3ccco3)o2)cc1 | – | – | – | – | – | ·
O=C(Nc1cc(S(=O)(=O)N2CCCC2)ccc1Cl)c1ccncc1 | – | · | – | – | · | ·
SMILES | V1R ag counter | zfTRPN1 agonist | OXTR ag | OXTR potentiate | TRPML3 ag | OXTR pot confirm | others
COCc1cc(CN2CCCC(CNC(=O)c3ccc(F)cc3)C2)ccc1OC (centres undefined) | – | – | – | – | – | ·
Clc1ncccc1-c1nc2ccccc2s1 | – | – | – | – | – | ·
CCOC(=O)c1nc(C)n(-c2ccc(Cl)cc2)n1 | – | – | – | 9.9 | – | –
Cc1cccc(OCC(=O)O/N=C(\N)c2ccccn2)c1 | – | – | – | – | – | ·
Cc1ccc(S(=O)(=O)N2c3ccccc3-c3c(ssc3=S)C2(C)C)cc1 | – | – | – | – | – | ·
O=C(O)c1cccc(CN2C(=O)S/C(=C/c3ccccc3[N+](=O)[O-])C2=O)c1 | – | – | – | – | – | ·
CCN1CCN(C(=O)C2CCN(C(=O)Nc3ccccc3)CC2)CC1 | – | · | – | – | · | ·
COc1ccc(NC(=O)CSc2nc(N)c(NC(=O)c3ccccc3F)c(=O)[nH]2)cc1 | – | · | – | – | · | ·
CCOc1ncccc1C(=O)N(CC)CC(=O)NCc1ccc(F)cc1 | – | · | – | – | · | ·
COCCN1C(=O)/C(=C/c2ccc(N3CCCC3)cc2)SC1=S | 28 | – | – | – | – | · | V1aR agonist cf=99;OXTR ag counter=76
O=c1[nH]cnc2scc(-c3ccc(Br)cc3)c12 | – | – | – | – | – | ·
COC(=O)c1c(C)noc1-c1snnc1C | – | – | – | 11 | – | –
O=C(Nc1nccs1)C(Br)C(Br)c1ccccc1 (centres undefined) | – | · | – | – | · | ·
CCN(c1cccc(C)c1)S(=O)(=O)c1cn(CC(=O)OC)c2ccc([N+](=O)[O-])cc12 | – | · | – | – | · | ·
CC[C@@]1(O)C(=O)OCc2c1cc1n(c2=O)Cc2cc3c(N)cccc3nc2-1 | – | · | – | 15 | · | –
Cc1cccc(N/C(N)=N/c2nc(C)cc(C)n2)c1 | 21 | – | – | – | – | · | V1aR agonist cf=–;OXTR ag counter=–
COc1ccc(S(=O)(=O)N(C)c2ccc(C(=O)NCC3CCCO3)cc2)cc1OC (centres undefined) | – | · | – | 14 | · | –
O=C(NCCCN1CCOCC1)C1CC(=O)N(CCc2ccccc2)C1 (centres undefined) | – | – | – | 12 | – | –
CCC(C)C(NC(=O)OCc1ccccc1)C(=O)NC(Cc1ccc(O)cc1)C(=O)OC (centres undefined) | 27 | – | – | – | – | · | V1aR agonist cf=–;OXTR ag counter=–
COc1cccc(/C=N/Nc2nc(Nc3ccccc3)nc(-n3nc(C)cc3C)n2)c1O | 21 | – | – | – | – | · | V1aR agonist cf=–;OXTR ag counter=–
CCN(CC)S(=O)(=O)c1ccc(C)c(NC(=O)c2cc(C)oc2C)c1 | – | – | – | 13 | – | –
CC(=O)c1cc(CN2CCN(C(C)C)C(CCO)C2)cs1 (centres undefined) | – | – | – | 12 | – | –
S=c1[nH]nc(-c2cccs2)n1/N=C/c1c(Cl)cccc1Cl | 27 | – | – | – | – | · | V1aR agonist cf=–;OXTR ag counter=–
C=CCn1c(N2CCCC2)nc2c1c(=O)[nH]c(=O)n2C | – | – | – | 11 | – | –
CCOC(=O)N1CCN(C(=O)C2CCN(C(=O)Nc3ccccc3)CC2)CC1 | – | · | – | 11 | · | –
CCOC(=O)C1=C(C)Nc2nc(SCC(=O)OC)nn2C1c1cc(F)cc(F)c1 (centres undefined) | – | – | – | 11 | – | –
O=C(CCc1ccccc1)N1CCN(S(=O)(=O)c2cccs2)CC1 | – | · | – | 13 | · | –
